The test system of assay [1] is Mus musculus. Nature of the assay: (§1) In vivo activity against triglycerides (TG) by using Alloxan-induced hyperlipoperoxidemia method in BALB/c mice after peroral administration at 100 mg/Kg dose. It counts as functional. In outline: (§2)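 Male BALB/c mice, 8 weeks old, were fasted 18 h and then given alloxan 75 mg/kg iv. Compound was dosed orally 30 min before and 24 and 30 h after alloxan. Cervical blood was taken at 48 h, diluted in saline and centrifuged. Serum LPO was measured by TBA method; cholesterol and TG by enzymatic kits. Values are % decrease versus alloxan controls without compound.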

The subject of assay [2] is Mus musculus. Nature of the assay: In vivo activity against hypocholesterol (CHOL) by using Alloxan-induced hyperlipoperoxidemia method in BALB/c mice after peroral administration at 100 mg/Kg dose. The format is functional. In a few lines: as §2
The subject of assay [3] is Mus musculus. Put plainly: In vivo activity against serum lipid peroxidation level (s-LPO) by using Alloxan-induced hyperlipoperoxidemia method in BALB/c mice after peroral administration at 100 mg/Kg dose. It counts as functional. In outline:
as §2

Assay [4] is filed under the species Rattus norvegicus. Nature of the assay: In vitro inhibitory activity against rat microsomal lipid peroxidation (m-LPO). It counts as functional. In a few lines:
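Lipid peroxidation used rat liver microsomes driven by ferrous sulfate/cysteine, per the Malvy et al. approach. IC50 is given in µg/mL.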

For assay [5], the system named is Mus musculus. Put plainly: Hypoglycemic activity at dose 50 mg/Kg in KK-mice after peroral administration. It counts as functional. In a few lines:
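Male KK-mice, a genetically diabetic NIDDM model, were housed singly from 8 weeks of age and used at about 4-5 months once body weight exceeded 40 g. Compound was suspended in 0.5% carboxymethylcellulose saline and dosed orally 18 h before tail-vein blood sampling into heparinized tubes. Plasma glucose was measured with a glucose analyzer. Values are % decrease versus vehicle-dosed controls run simultaneously.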

The subject of assay [6] is Mus musculus. Put plainly: In vivo activity against triglycerides (TG) by using Alloxan-induced hyperlipoperoxidemia method in BALB/c mice after peroral administration at 300 mg/Kg dose. The format is functional. In outline: as §2
Assay [7] relates to Mus musculus. Put plainly: In vivo activity against hypocholesterol (CHOL) by using Alloxan-induced hyperlipoperoxidemia method in BALB/c mice after peroral administration at 300 mg/Kg dose. The format is functional. In a few lines: as §2
Assay [8] has as its system Mus musculus. Nature of the assay: In vivo activity against serum lipid peroxidation level (s-LPO) by using Alloxan-induced hyperlipoperoxidemia method in BALB/c mice after peroral administration at 300 mg/Kg dose. The format is functional. In outline:
as §2

Assay [9] relates to Mus musculus. Put plainly: In vivo activity against serum lipid peroxidation level (s-LPO) by using Alloxan-induced hyperlipoperoxidemia method in BALB/c mice after peroral administration at 50 mg/Kg dose. It counts as functional. In a few lines: as §2
Assay [10] concerns Mus musculus. Put plainly: In vivo activity against triglycerides (TG) by Alloxan-induced hyperlipoperoxidemia method in BALB/c mice after peroral administration at 50 mg/Kg dose. It counts as functional. In a few lines: as §2
In assay [11] the test system is Rattus norvegicus. Put plainly: Liver weight in Wistar-Imamichi rats at 200 mg/Kg dose in 12 rats. It counts as functional.
The species named for assay [12] is Rattus norvegicus. Nature of the assay: Hypotriglyceridemic activity of Wistar-Imamichi rats in 12 animals.
Assay [13] relates to Mus musculus. Put plainly: In vivo activity against triglycerides (TG) by using Alloxan-induced hyperlipoperoxidemia method in BALB/c mice after peroral administration at 300 mg/kg dose. The format is functional. The settings on record: route oral. In outline: as §2
Assay [14] has as its system Mus musculus. Put plainly: In vivo activity against hypocholesterol (CHOL) by using Alloxan-induced hyperlipoperoxidemia method in BALB/c mice after peroral administration at 100 mg/kg dose. The format is functional. The settings on record: route oral. In a few lines: as §2
Assay [15] concerns Mus musculus. Nature of the assay: In vivo activity against serum lipid peroxidation level (s-LPO) by using Alloxan-induced hyperlipoperoxidemia method in BALB/c mice after peroral administration at 100 mg/kg dose. It counts as functional. The note with it: route oral. In outline: as §2
For assay [16], the system named is Mus musculus. Put plainly: In vivo activity against serum lipid peroxidation level (s-LPO) by using Alloxan-induced hyperlipoperoxidemia method in BALB/c mice after peroral administration at 300 mg/kg dose. The note with it: route oral. The format is functional. In a few lines:
as §2

Assay [17] relates to Mus musculus. Nature of the assay: In vivo activity against triglycerides (TG) by using Alloxan-induced hyperlipoperoxidemia method in BALB/c mice after peroral administration at 200 mg/Kg dose. The format is functional. In outline: as §2
For assay [18], the system named is Mus musculus. Nature of the assay: In vivo activity against hypocholesterol (CHOL) by using Alloxan-induced hyperlipoperoxidemia method in BALB/c mice after peroral administration at 200 mg/Kg dose. It counts as functional. In outline: as §2
The test system of assay [19] is Mus musculus. Put plainly: In vivo activity against serum lipid peroxidation level (s-LPO) by using Alloxan-induced hyperlipoperoxidemia method in BALB/c mice after peroral administration at 200 mg/Kg dose. It counts as functional. In a few lines:
as §2

Assay [20] concerns Mus musculus. Put plainly: In vivo activity against triglycerides (TG) by using Alloxan-induced hyperlipoperoxidemia method in BALB/c mice after peroral administration at 10 mg/Kg dose. The format is functional. In a few lines:
as §2

In assay [21] the test system is Mus musculus. Nature of the assay: In vivo activity against hypocholesterol (CHOL) by Alloxan-induced hyperlipoperoxidemia method in BALB/c mice after peroral administration at 50 mg/Kg dose. It counts as functional. In outline:
as §2

The subject of assay [22] is Mus musculus. Nature of the assay: In vivo activity against hypocholesterol (CHOL) by using Alloxan-induced hyperlipoperoxidemia method in BALB/c mice after peroral administration at 10 mg/Kg dose. It counts as functional. In a few lines: as §2
In assay [23] the test system is Mus musculus. Put plainly: In vivo activity against serum lipid peroxidation level (s-LPO) by using Alloxan-induced hyperlipoperoxidemia method in BALB/c mice after peroral administration at 10 mg/Kg dose. It counts as functional. In a few lines: as §2
The subject of assay [24] is Mus musculus. The assay is described as §1. It counts as functional. In outline: as §2
The source holds these as a separate data set.

The structures appear in SMILES notation. In brackets after ≈: the same amount, converted by molar mass. Several values for one entry are separate records, joined by “and”; a condition that tells them apart may be missing. Identical values can stand only once. Bounds are passed on as bounds.

Consider `CCC1(COc2ccc(CC3SC(=O)NC3=O)cc2)CCc2c(C)c(O)c(C)c(C)c2O1` (centres undefined), for which the values for the Decrease in the assay on Mus musculus [1], with Mus musculus [2] and in the assay on Mus musculus [3] were 14%, 19.5% and 17.6%, respectively. The same compound gave an IC50 in the assay filed under Rattus norvegicus [4] of 0.1 µg/mL (≈ 0.22 µM).

Take `Cc1cc2c(cc1O)CCC(C)(COc1ccc(CC3SC(=O)NC3=O)cc1)O2` (centres undefined): the IC50 in the assay filed under Rattus norvegicus [4] is 0.3 µg/mL (≈ 0.726 µM).

In the assay listed under Rattus norvegicus [4], `Cc1c(C)c2c(c(C)c1OC(=O)c1cccnc1)CCC(C)(COc1ccc(CC3SC(=O)NC3=O)cc1)O2` (centres undefined) gave an IC50 of under 0.1 µg/mL.

`CC1(COc2ccc(CC3SC(=O)NC3=O)cc2)CCc2cc(O)c(C(C)(C)C)cc2O1` (centres undefined): the Decrease in the assay on Mus musculus [5] is 28.5%; in the assay with Mus musculus [1], -48.6%; with Mus musculus [2], 5.6%; in the assay on Mus musculus [3], 16.1%. For the same compound, the IC50 in the assay listed under Rattus norvegicus [4] is under 0.1 µg/mL.

Regarding `COc1c(O)c(C)c2c(c1OC)OC(C)(CCOc1ccc(CC3SC(=O)NC3=O)cc1)CC2` (centres undefined), it took 0.3 µg/mL (≈ 0.615 µM) to reach half-maximal inhibition in the assay listed under Rattus norvegicus [4] (IC50).

In the assay listed under Rattus norvegicus [4], `Cc1c(C)c2c(c(C)c1O)CCC(C)(CCOc1ccc(CC3SC(=O)NC3=O)cc1)O2` (centres undefined) came in with an IC50 of under 0.1 µg/mL.

On to `CC1(CCOc2ccc(CC3SC(=O)NC3=O)cc2)CCc2cc(O)c(C(C)(C)C)cc2O1` (centres undefined), for which the IC50 in the assay filed under Rattus norvegicus [4] worked out at 0.1 µg/mL (≈ 0.213 µM).

In turn, `CCCC(=O)Oc1c(C)c(C)c2c(c1C)CCC(C)(COc1ccc(CC3SC(=O)NC3=O)cc1)O2` (centres undefined) registered an IC50 in the assay listed under Rattus norvegicus [4] of under 0.1 µg/mL.

Regarding `Cc1cc(C(C)(C)C)c(O)c(C(C)(C)C)c1` [BUTYLATED HYDROXYTOLUENE], in the assay listed under Rattus norvegicus [4], the IC50 worked out at 0.1 µg/mL (≈ 0.454 µM).

In the case of `CC1(COc2ccc(CC3SC(=O)NC3=O)cc2)CCCCC1` (centres undefined) [CIGLITAZONE], the values for the Decrease with Mus musculus [1], with Mus musculus [2] and in the assay on Mus musculus [3] were 7.9%, 10.8% and 18.7%, respectively. The compound also registered an IC50 in the assay listed under Rattus norvegicus [4] of over 1 µg/mL.

Take `CCOC(=O)C(C)(C)Oc1ccc(Cl)cc1` [CLOFIBRATE]: the Decrease in the assay on Mus musculus [1] was determined as 19.6%; in the assay with Mus musculus [6], 22.8%; in the assay with Mus musculus [2] it was 5.9%; in the assay with Mus musculus [7], 6.8%; with Mus musculus [3], 26.6%; in the assay on Mus musculus [8] it was 37.6%. Besides, the Decrease with Mus musculus [9] came to 2.8%; with Mus musculus [10], 1.1%; in the assay listed under Rattus norvegicus [12], 37.6%. Besides, in the assay filed under Rattus norvegicus [4], the IC50 is over 1 µg/mL. The Increase with Rattus norvegicus [11] is 37.2%.

As to `Cc1ccc(C)c(OCCCC(C)(C)C(=O)O)c1` [GEMFIBROZIL], the Decrease with Mus musculus [13] was 12.3% and 15.9%; in the assay with Mus musculus [14] it was 3.2%; in the assay on Mus musculus [15], 12.3%; with Mus musculus [16], 20.5%; in the assay filed under Rattus norvegicus [12], 39.4%. The IC50 in the assay filed under Rattus norvegicus [4] is over 1 µg/mL.

Consider `CC(C)(Sc1cc(C(C)(C)C)c(O)c(C(C)(C)C)c1)Sc1cc(C(C)(C)C)c(O)c(C(C)(C)C)c1` [PROBUCOL], for which the Decrease in the assay with Mus musculus [1] was -5.3%; in the assay on Mus musculus [17] it was -25.2%; in the assay with Mus musculus [6], -3%; with Mus musculus [2], -1.1%; with Mus musculus [18], -9.7%; with Mus musculus [7] it was 0.8%. The results for the Decrease in the assay with Mus musculus [3], in the assay on Mus musculus [19] and in the assay on Mus musculus [8] were 5.8%, -22.1% and 6.1%, respectively. Also, the IC50 in the assay listed under Rattus norvegicus [4] was over 1 µg/mL. The compound further registered an Increase in the assay with Rattus norvegicus [11] of 0.2%.

As to `CC(=O)Oc1c(C)c(C)c2c(c1C)CCC(C)(CCC[C@H](C)CCC[C@H](C)CCCC(C)C)O2` (some centres undefined) [TOCOPHEROL ACETATE], the Decrease in the assay with Mus musculus [20] is listed as 36.5%; with Mus musculus [1], 27.3%; in the assay with Mus musculus [6], 16.1%; in the assay on Mus musculus [21], 8.3%; in the assay with Mus musculus [22], 20.4%; in the assay with Mus musculus [2], 10.7%. For the same compound, the Decrease with Mus musculus [7] was 9.1%; in the assay with Mus musculus [23], 23.5%; in the assay with Mus musculus [3], 46.1%; in the assay with Mus musculus [8], 56.6%; in the assay on Mus musculus [9], 27.9%; in the assay with Mus musculus [10], 5.2%. Also, the IC50 in the assay listed under Rattus norvegicus [4] was over 1 µg/mL.

As for `Cc1c(C)c2c(c(C)c1O)CCC(C)(COc1ccc(CC3SC(=O)NC3=O)cc1)O2` (centres undefined) [TROGLITAZONE], the Decrease with Mus musculus [5] amounted to 38.5%; in the assay on Mus musculus [1], 57.5%; with Mus musculus [24], 57.5%; in the assay on Mus musculus [21], 19.7%; in the assay on Mus musculus [3], 54.3%; with Mus musculus [9] it was 36%. Further, the Decrease in the assay on Mus musculus [10] is reported as 31.9%. The same compound had an IC50 in the assay filed under Rattus norvegicus [4] of 0.1 µg/mL (≈ 0.226 µM).
